ChEMBL document CHEMBL4689842, “EUbOPEN Chemogenomics Library wave 1” (2021)
Values joined by “and” are separate entries in the source; they are usually repeats but may differ in a detail not shown here. Equal values may be shown once.

What was measured:
Type in all cases: toxicity, cell-based
[1] = test system: Fibroblast; assay: Multiplex assay against human fibroblast; conditions: 1 µM, compound concentration 1 uM
Method in brief: (§1)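 Four dyes were applied at seeding to live cells: Hoechst33342, BioTracker Green Microtubule Cytoskeleton Dye, MitoTracker Red and Annexin V Alexa Fluor 680. Imaging after compound addition used a CQ1 microscope at 37°C and 5% CO2. CellPathfinder machine-learning gating then sorted cells into Hoechst high-intensity objects or normal cells, normal cells into healthy, pyknosed or fragmented nuclei, and pyknosed cells into mitotic or apoptotic, with tubulin, mitochondrial-mass and membrane-permeability phenotypes given as per cents of healthy-nucleus cells.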

[2] = test system: U2OS; assay: Incucyte cell viability with U2OS; conditions: human, 10 µM, compound concentration 10 uM; further: filed as whole numbers so only -1 and 0 and 1 occur
[3] = test system: HEK-293T; assay: Multiplex assay against HEK293T; conditions: human, 1 µM, compound concentration 1 uM; method in brief: as §1
[4] = test system: Fibroblast; assay: Incucyte cell viability with human fibroblast; conditions: 10 µM, compound concentration 10 uM; further: filed as whole numbers so only -1 and 0 and 1 occur
[5] = test system: U2OS; assay: Multiplex assay against U2OS; conditions: human, 1 µM, compound concentration 1 uM; method in brief: as §1
[6] = test system: HEK-293T; assay: Incucyte cell viability with HEK293T; conditions: human, 10 µM, compound concentration 10 uM; further: filed as whole numbers so only -1 and 0 and 1 occur
[7] = 6 h, replicate number 1, timepoint 6 hours
[8] = 12 h, replicate number 1, timepoint 12 hours
[9] = 18 h, replicate number 1, timepoint 18 hours
[10] = 24 h, replicate number 1, timepoint 24 hours

FC(F)c1nc2ccccc2n1-c1nc(N2CCOCC2)nc(N2CCOCC2)n1 [ZSTK-474]
Population Apoptotic (%) ([1]; 12 h, replicate 1): 75% and 78%
Population Fragmented Nuclei (%) ([1]; 12 h, replicate 1): 31% and 20%
Population Healthy Nuclei (%) ([1]; 12 h, replicate 1): 54% and 67%
Population Hoechst High Intensity Objects (%) ([1]; 12 h, replicate 1): 15% and 11%
Population Mitochondria Different-Phenotype (%) ([1]; 12 h, replicate 1): 3% and 1%
Population Mitotic Cells (%) ([1]; 12 h, replicate 1): 25% and 21%
Population Normal (%) ([1]; 12 h, replicate 1): 84% and 88%
Population Pyknosed Nuclei (%) ([1]; 12 h, replicate 1): 14% and 11%
Total Cell Count ([1]; 12 h, replicate 1): 268 and 222
Population Fragmented Nuclei (%) ([1]; 12 h, replicate 2): 71% and 55%
Population Healthy Nuclei (%) ([1]; 12 h, replicate 2): 26% and 37%
Population Hoechst High Intensity Objects (%) ([1]; 12 h, replicate 2): 40% and 37%
Population Membrane Permeable-Phenotype (%) ([1]; 12 h, replicate 2): 0% and 6%
Population Mitochondria Different-Phenotype (%) ([1]; 12 h, replicate 2): 14% and 26%
Population Mitotic Cells (%) ([1]; 12 h, replicate 2): 100% and 66%
Population Normal (%) ([1]; 12 h, replicate 2): 59% and 62%
Total Cell Count ([1]; 12 h, replicate 2): 88 and 64
Population Apoptotic (%) ([1]; 24 h, replicate 1): 63% and 76%
Population Fragmented Nuclei (%) ([1]; 24 h, replicate 1): 24% and 22%
Population Healthy Nuclei (%) ([1]; 24 h, replicate 1): 61% and 64%
Population Hoechst High Intensity Objects (%) ([1]; 24 h, replicate 1): 12%
Population Membrane Permeable-Phenotype (%) ([1]; 24 h, replicate 1): 3% and 1%
Population Mitotic Cells (%) ([1]; 24 h, replicate 1): 36% and 24%
Population Normal (%) ([1]; 24 h, replicate 1): 87%
Population Pyknosed Nuclei (%) ([1]; 24 h, replicate 1): 14% and 12%
Population Tubulin-Different-Phenotype (%) ([1]; 24 h, replicate 1): 18% and 0%
Total Cell Count ([1]; 24 h, replicate 1): 235 and 226
Population Apoptotic (%) ([1]; 24 h, replicate 2): 0%
Population Fragmented Nuclei (%) ([1]; 24 h, replicate 2): 72% and 63%
Population Healthy Nuclei (%) ([1]; 24 h, replicate 2): 23% and 34%
Population Hoechst High Intensity Objects (%) ([1]; 24 h, replicate 2): 40% and 33%
Population Membrane Permeable-Phenotype (%) ([1]; 24 h, replicate 2): 8% and 7%
Population Mitochondria Different-Phenotype (%) ([1]; 24 h, replicate 2): 8% and 23%
Population Mitotic Cells (%) ([1]; 24 h, replicate 2): 100%
Population Normal (%) ([1]; 24 h, replicate 2): 60% and 66%
Population Pyknosed Nuclei (%) ([1]; 24 h, replicate 2): 3% and 2%
Total Cell Count ([1]; 24 h, replicate 2): 85 and 57
Growth Rate ([2]; 0 h, replicate number 1, timepoint 0 hours): 1
Growth Rate [2, 7]: 1
Growth Rate [2, 8]: 1
Growth Rate ([2]; 12 h, replicate number 2, timepoint 12 hours): 0
Growth Rate [2, 9]: 0
Growth Rate [2, 10]: 0
Population Apoptotic (%) ([3]; 12 h, replicate 1): 22% and 20%
Population Fragmented Nuclei (%) ([3]; 12 h, replicate 1): 18% and 14%
Population Healthy Nuclei (%) ([3]; 12 h, replicate 1): 59% and 50%
Population Hoechst High Intensity Objects (%) ([3]; 12 h, replicate 1): 16% and 20%
Population Membrane Permeable-Phenotype (%) ([3]; 12 h, replicate 1): 7% and 5%
Population Mitochondria Different-Phenotype (%) ([3]; 12 h, replicate 1): 6% and 13%
Population Mitotic Cells (%) ([3]; 12 h, replicate 1): 77% and 79%
Population Normal (%) ([3]; 12 h, replicate 1): 83% and 79%
Population Pyknosed Nuclei (%) ([3]; 12 h, replicate 1): 22% and 35%
Total Cell Count ([3]; 12 h, replicate 1): 600 and 593
Population Apoptotic (%) ([3]; 12 h, replicate 2): 18% and 16%
Population Fragmented Nuclei (%) ([3]; 12 h, replicate 2): 5% and 9%
Population Healthy Nuclei (%) ([3]; 12 h, replicate 2): 86% and 85%
Population Membrane Permeable-Phenotype (%) ([3]; 12 h, replicate 2): 4% and 3%
Population Mitotic Cells (%) ([3]; 12 h, replicate 2): 81% and 83%
Population Normal (%) ([3]; 12 h, replicate 2): 90% and 97%
Population Pyknosed Nuclei (%) ([3]; 12 h, replicate 2): 8% and 4%
Total Cell Count ([3]; 12 h, replicate 2): 1084 and 1487
Population Apoptotic (%) ([3]; 24 h, replicate 1): 28% and 17%
Population Fragmented Nuclei (%) ([3]; 24 h, replicate 1): 16% and 15%
Population Healthy Nuclei (%) ([3]; 24 h, replicate 1): 54% and 72%
Population Hoechst High Intensity Objects (%) ([3]; 24 h, replicate 1): 19% and 13%
Population Membrane Permeable-Phenotype (%) ([3]; 24 h, replicate 1): 8%
Population Mitotic Cells (%) ([3]; 24 h, replicate 1): 71% and 82%
Population Normal (%) ([3]; 24 h, replicate 1): 80% and 86%
Population Pyknosed Nuclei (%) ([3]; 24 h, replicate 1): 28% and 11%
Total Cell Count ([3]; 24 h, replicate 1): 526 and 650
Population Apoptotic (%) ([3]; 24 h, replicate 2): 12% and 13%
Population Fragmented Nuclei (%) ([3]; 24 h, replicate 2): 11% and 31%
Population Healthy Nuclei (%) ([3]; 24 h, replicate 2): 79% and 66%
Population Hoechst High Intensity Objects (%) ([3]; 24 h, replicate 2): 11% and 4%
Population Membrane Permeable-Phenotype (%) ([3]; 24 h, replicate 2): 10% and 6%
Population Mitotic Cells (%) ([3]; 24 h, replicate 2): 87% and 86%
Population Normal (%) ([3]; 24 h, replicate 2): 88% and 95%
Total Cell Count ([3]; 24 h, replicate 2): 1133 and 2662
Growth Rate ([4]; 0 h, replicate number 2, timepoint 0 hours): 0
Growth Rate [4, 7]: 0
Growth Rate [4, 8]: 0
Growth Rate [4, 9]: 0
Growth Rate [4, 10]: 0
Population Fragmented Nuclei (%) ([5]; 12 h, replicate 1): 3%
Population Healthy Nuclei (%) ([5]; 12 h, replicate 1): 89% and 87%
Population Hoechst High Intensity Objects (%) ([5]; 12 h, replicate 1): 4% and 3%
Population Membrane Permeable-Phenotype (%) ([5]; 12 h, replicate 1): 18% and 7%
Population Mitotic Cells (%) ([5]; 12 h, replicate 1): 56% and 88%
Population Normal (%) ([5]; 12 h, replicate 1): 95% and 96%
Population Pyknosed Nuclei (%) ([5]; 12 h, replicate 1): 7% and 6%
Population Tubulin-Different-Phenotype (%) ([5]; 12 h, replicate 1): 13% and 23%
Total Cell Count ([5]; 12 h, replicate 1): 134 and 206
Population Fragmented Nuclei (%) ([5]; 12 h, replicate 2): 8% and 5%
Population Healthy Nuclei (%) ([5]; 12 h, replicate 2): 85%
Population Hoechst High Intensity Objects (%) ([5]; 12 h, replicate 2): 14% and 10%
Population Membrane Permeable-Phenotype (%) ([5]; 12 h, replicate 2): 21% and 13%
Population Mitochondria Different-Phenotype (%) ([5]; 12 h, replicate 2): 9% and 18%
Population Mitotic Cells (%) ([5]; 12 h, replicate 2): 83% and 28%
Population Normal (%) ([5]; 12 h, replicate 2): 85% and 89%
Population Pyknosed Nuclei (%) ([5]; 12 h, replicate 2): 5%
Population Tubulin-Different-Phenotype (%) ([5]; 12 h, replicate 2): 20% and 35%
Total Cell Count ([5]; 12 h, replicate 2): 147 and 107
Population Healthy Nuclei (%) ([5]; 24 h, replicate 1): 90%
Population Hoechst High Intensity Objects (%) ([5]; 24 h, replicate 1): 2%
Population Mitochondria Different-Phenotype (%) ([5]; 24 h, replicate 1): 4% and 12%
Population Normal (%) ([5]; 24 h, replicate 1): 97%
Population Pyknosed Nuclei (%) ([5]; 24 h, replicate 1): 4% and 3%
Population Tubulin-Different-Phenotype (%) ([5]; 24 h, replicate 1): 12% and 25%
Total Cell Count ([5]; 24 h, replicate 1): 190 and 236
Population Apoptotic (%) ([5]; 24 h, replicate 2): 28% and 50%
Population Fragmented Nuclei (%) ([5]; 24 h, replicate 2): 4% and 6%
Population Healthy Nuclei (%) ([5]; 24 h, replicate 2): 89%
Population Hoechst High Intensity Objects (%) ([5]; 24 h, replicate 2): 11% and 4%
Population Membrane Permeable-Phenotype (%) ([5]; 24 h, replicate 2): 20% and 11%
Population Mitochondria Different-Phenotype (%) ([5]; 24 h, replicate 2): 9% and 20%
Population Mitotic Cells (%) ([5]; 24 h, replicate 2): 71% and 50%
Population Normal (%) ([5]; 24 h, replicate 2): 88% and 95%
Population Pyknosed Nuclei (%) ([5]; 24 h, replicate 2): 5%
Population Tubulin-Different-Phenotype (%) ([5]; 24 h, replicate 2): 20% and 36%
Total Cell Count ([5]; 24 h, replicate 2): 188 and 114
Growth Rate [6, 7]: 0
Growth Rate [6, 8]: 0
Growth Rate [6, 9]: 0
Growth Rate [6, 10]: 0
